# Test results: ChEMBL document CHEMBL4673235, “Synthesis and biological evaluation of ethacrynic acid derivatives bearing sulfonamides as potent anti-cancer agents” (Bioorg Med Chem Lett, 2020)
# Tests used:
# HL-60 [1] = assay: Cytotoxicity against human HL-60 cells assessed as reduction in cell viability by CellTiter Glo luminescent assay; type: functional, cell-based
# Outline: (§1)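 CellTiter-Glo luminescent read-out of cellular ATP, taken as proportional to viable cell number; percentage viability measured and IC50 derived. MRC5 used as normal (non-cancer) line.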
# HL-60 [2] = assay: Cytotoxicity against human HL-60 cells assessed as cell viability at 10 uM by CellTiter Glo luminescent assay relative to control; type: functional; conditions: read-out: Activity
# Outline: (§2)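 Single-concentration screen at 10 µM; percentage viability measured by CellTiter-Glo luminescent quantitation of ATP in metabolically active cells.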
# HCT-116 [3] = assay: Cytotoxicity against human HCT-116 cells assessed as cell viability at 10 uM by CellTiter Glo luminescent assay relative to control; type: functional; conditions: read-out: Activity; outline: as §2
# [4] = Selectivity index, ratio of IC50 for human MRC5 cells to IC50 for human MCF7 cells by CellTiter Glo luminescent assay; type: toxicity; conditions: MRC5 cells versus MCF7 cells, read-out: Ratio IC50
# Outline: (§3)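 Safety ratio computed as IC50 in MRC5 normal cells divided by IC50 in the cancer line, both from CellTiter-Glo ATP-luminescence viability assays.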
# PC-3 = assay: Cytotoxicity against human PC-3 cells assessed as reduction in cell viability by CellTiter Glo luminescent assay; type: functional, cell-based; outline: as §1
# [5] = Selectivity index, ratio of IC50 for human MRC5 cells to IC50 for human U-87 MG cells by CellTiter Glo luminescent assay; type: toxicity; conditions: MRC5 cells versus U-87 MG cells, read-out: Ratio IC50; outline: as §3
# [6] = Selectivity index, ratio of IC50 for human MRC5 cells to IC50 for human HL60 cells by CellTiter Glo luminescent assay; type: toxicity; conditions: MRC5 cells versus HL60 cells, read-out: Ratio IC50
# [7] = Selectivity index, ratio of IC50 for human MRC5 cells to IC50 for human SK-OV-3 cells by CellTiter Glo luminescent assay; type: toxicity; conditions: MRC5 cells versus SK-OV-3 cells, read-out: Ratio IC50; outline: as §3
# A549 = assay: Cytotoxicity against human A549 cells assessed as reduction in cell viability by CellTiter Glo luminescent assay; type: functional, cell-based; outline: as §1
# [8] = Selectivity index, ratio of IC50 for human MRC5 cells to IC50 for human A549 cells by CellTiter Glo luminescent assay; type: toxicity; conditions: MRC5 cells versus A549 cells, read-out: Ratio IC50; outline: as §3
# MRC5 = assay: Cytotoxicity against human MRC5 cells assessed as reduction in cell viability by CellTiter Glo luminescent assay; type: cell-based; outline: as §1
# U-87 MG = assay: Cytotoxicity against human U-87 MG cells assessed as reduction in cell viability by CellTiter Glo luminescent assay; type: functional, cell-based, U-87MG ATCC; outline: as §1
# [9] = Selectivity index, ratio of IC50 for human MRC5 cells to IC50 for human HCT-116 cells by CellTiter Glo luminescent assay; type: toxicity; conditions: MRC5 cells versus HCT-116 cells, read-out: Ratio IC50; outline: as §3
# HCT-116 [10] = assay: Cytotoxicity against human HCT-116 cells assessed as reduction in cell viability by CellTiter Glo luminescent assay; type: functional, cell-based; outline: as §1
# SK-OV-3 = assay: Cytotoxicity against human SK-OV-3 cells assessed as reduction in cell viability by CellTiter Glo luminescent assay; type: functional, cell-based; outline: as §1
# MCF7 = assay: Cytotoxicity against human MCF7 cells assessed as reduction in cell viability by CellTiter Glo luminescent assay; type: functional, cell-based; outline: as §1
# [11] = Selectivity index, ratio of IC50 for human MRC5 cells to IC50 for human PC-3 cells by CellTiter Glo luminescent assay; type: toxicity; conditions: MRC5 cells versus PC-3 cells, read-out: Ratio IC50; outline: as §3
# [12] = Selectivity index, ratio of IC50 for human HL-60 cells to IC50 for human HCT-116 cells by CellTiter Glo luminescent assay; type: functional
SMILES,IC50 (HL-60 [1]) [nM],viability at 10 µM (HL-60 [2]) [%],viability at 10 µM (HCT-116 [3]) [%],also measured
C=C(CC)C(=O)c1ccc(OCC(=O)NC2CCN(S(=O)(=O)c3cccc4cccnc34)CC2)c(Cl)c1Cl,970,34,84,–
C=C(CC)C(=O)c1ccc(OCC(=O)NCCNS(=O)(=O)c2cccc3cccnc23)c(Cl)c1Cl,1330,20,100,–
C=C(CC)C(=O)c1ccc(OCC(=O)NCCNS(=O)(=O)C2CCCCC2)c(Cl)c1Cl,1340,28,91,–
C=C(CC)C(=O)c1ccc(OCC(=O)NC2CCN(S(=O)(=O)c3ccc(OC)cc3OC)CC2)c(Cl)c1Cl,860,11,90,–
C=C(CC)C(=O)c1ccc(OCC(=O)N2CCN(S(=O)(=O)c3ccc(OC)cc3)CC2)c(Cl)c1Cl,590,17,21,selectivity ratio [4]: 1.78; IC50 (PC-3): 24 nM; selectivity ratio [5]: 0.48; selectivity ratio [6]: 0.16; selectivity ratio [7]: 0.45; IC50 (A549): 64 nM; selectivity ratio [8]: 1.54; IC50 (MRC5): 100 nM; IC50 (U-87 MG): 207 nM; selectivity ratio [9]: 2; IC50 (HCT-116 [10]): 50 nM; IC50 (SK-OV-3): 219 nM; IC50 (MCF7): 56 nM; selectivity ratio [11]: 4.03; Ratio IC50 [12]: 12
C=C(CC)C(=O)c1ccc(OCC(=O)N2CCN(S(C)(=O)=O)CC2)c(Cl)c1Cl,3390,24,68,–
C=C(CC)C(=O)c1ccc(OCC(=O)NC2CCN(S(=O)(=O)c3ccc([N+](=O)[O-])cc3)CC2)c(Cl)c1Cl,2470,23,100,–
C=C(CC)C(=O)c1ccc(OCC(=O)NCCNS(C)(=O)=O)c(Cl)c1Cl,940,21,62,–
C=C(CC)C(=O)c1ccc(OCC(=O)N2CCN(S(=O)(=O)c3ccc([N+](=O)[O-])cc3)CC2)c(Cl)c1Cl,3260,24,100,–
C=C(CC)C(=O)c1ccc(OCC(=O)NCCNS(=O)(=O)c2ccc(C)cc2)c(Cl)c1Cl,2370,17,100,–
C=C(CC)C(=O)c1ccc(OCC(=O)N2CCN(S(=O)(=O)C3CCCCC3)CC2)c(Cl)c1Cl,2320,32,100,–
C=C(CC)C(=O)c1ccc(OCC(=O)NCCNS(=O)(=O)c2ccc([N+](=O)[O-])cc2)c(Cl)c1Cl,580,27,59,–
COc1cccc2c1C(=O)c1c(O)c3c(c(O)c1C2=O)C[C@@](O)(C(=O)CO)C[C@@H]3O[C@H]1C[C@H](N)[C@H](O)[C@H](C)O1 [DOXORUBICIN],10,–,–,IC50 (PC-3): 2 nM; IC50 (A549): 56 nM; IC50 (MRC5): 39 nM; IC50 (U-87 MG): 90 nM; IC50 (HCT-116 [10]): 90 nM; IC50 (MCF7): 120 nM
C=C(CC)C(=O)c1ccc(OCC(=O)N2CCN(S(=O)(=O)c3cc(Cl)ccc3OC)CC2)c(Cl)c1Cl,1410,24,75,–
C=C(CC)C(=O)c1ccc(OCC(=O)NC2CCN(S(=O)(=O)C3CCCCC3)CC2)c(Cl)c1Cl,2940,41,61,–
C=C(CC)C(=O)c1ccc(OCC(=O)NCCNS(=O)(=O)c2ccc(OC)cc2)c(Cl)c1Cl,860,24,97,–
C=C(CC)C(=O)c1ccc(OCC(=O)N2CCN(S(=O)(=O)c3ccc(C)cc3)CC2)c(Cl)c1Cl,–,64,100,–
C=C(CC)C(=O)c1ccc(OCC(=O)NC2CCN(S(=O)(=O)c3ccc(OC)c(OC)c3)CC2)c(Cl)c1Cl,1310,25,99,–
C=C(CC)C(=O)c1ccc(OCC(=O)NC2CCN(S(=O)(=O)c3ccc(OC)cc3)CC2)c(Cl)c1Cl,630,25,45,selectivity ratio [4]: 33.8; IC50 (PC-3): 112 nM; selectivity ratio [5]: 18.1; selectivity ratio [6]: 6.85; selectivity ratio [7]: 14; IC50 (A549): 67 nM; selectivity ratio [8]: 63.8; IC50 (MRC5): 4320 nM; IC50 (U-87 MG): 238 nM; selectivity ratio [9]: 3.75; IC50 (HCT-116 [10]): 1150 nM; IC50 (SK-OV-3): 309 nM; IC50 (MCF7): 128 nM; selectivity ratio [11]: 38.6
C=C(CC)C(=O)c1ccc(OCC(=O)NC2CCN(S(=O)(=O)c3ccc(C)cc3)CC2)c(Cl)c1Cl,980,25,100,–
C=C(CC)C(=O)c1ccc(OCC(=O)NCCNS(=O)(=O)c2ccc(OC)c(OC)c2)c(Cl)c1Cl,3360,19,97,–
C=C(CC)C(=O)c1ccc(OCC(=O)N2CCN(S(=O)(=O)c3ccc(OC)cc3OC)CC2)c(Cl)c1Cl,3190,15,40,–
C=C(CC)C(=O)c1ccc(OCC(=O)N2CCN(S(=O)(=O)c3ccc(OC)c(OC)c3)CC2)c(Cl)c1Cl,–,100,89,–
C=C(CC)C(=O)c1ccc(OCC(=O)NCCNS(=O)(=O)c2cc(Cl)ccc2OC)c(Cl)c1Cl,1600,18,78,–
C=C(CC)C(=O)c1ccc(OCC(=O)NC2CCN(S(=O)(=O)c3cc(Cl)ccc3OC)CC2)c(Cl)c1Cl,700,16,–,selectivity ratio [4]: 9.27; IC50 (PC-3): 76 nM; selectivity ratio [5]: 2.93; selectivity ratio [6]: 1.28; selectivity ratio [7]: 6; IC50 (A549): 55 nM; selectivity ratio [8]: 16.3; IC50 (MRC5): 900 nM; IC50 (U-87 MG): 307 nM; selectivity ratio [9]: 1.13; IC50 (HCT-116 [10]): 790 nM; IC50 (SK-OV-3): 150 nM; IC50 (MCF7): 97 nM; selectivity ratio [11]: 11.8
C=C(CC)C(=O)c1ccc(OCC(=O)NCCNS(=O)(=O)c2ccc(OC)cc2OC)c(Cl)c1Cl,2790,35,77,–
C=C(CC)C(=O)c1ccc(OCC(=O)N2CCN(S(=O)(=O)c3cccc4cccnc34)CC2)c(Cl)c1Cl,2980,28,100,–
C=C(CC)C(=O)c1ccc(OCC(=O)NC2CCN(S(C)(=O)=O)CC2)c(Cl)c1Cl,3330,26,73,–
